This is an account of results in ChEMBL document CHEMBL1126800, “Preparation of substituted N-phenyl-4-aryl-2-pyrimidinamines as mediator release inhibitors” (J Med Chem, 1993).

Structures are written as SMILES.

For data set [1], the species on record is Homo sapiens. The data set is described as follows: In vitro inhibition of histamine release from human basophils; H= Compound interfered with the histamine assay. It counts as functional, organism-based. The procedure, abridged: (§1)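 Human basophils separated from leukocytes were incubated with test compound, then challenged with anti-IgE or antigen (Lichtenstein method). Histamine release was measured against controls and blanks. IC50 is the concentration lowering histamine release by 50%.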

For data set [2], the species on record is Homo sapiens. The data set is described as follows: In vitro inhibition of histamine release from human basophils. It counts as functional, organism-based. The procedure, abridged:
as §1

Data set [3] is described as follows: Tested for toxic concentration in mice. It counts as ADME, organism-based. The conditions noted are these: mouse, in vivo.
Data set [4] relates to Mus musculus. The data set is described as follows: Tested for in vivo activity in mouse by passive cutaneous anaphylaxis (PCA) test. It counts as functional. The following applies: read-out: ID50 (the source's name). The method in brief:
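Mouse passive cutaneous anaphylaxis test with oral dosing of compound. Read at times of […] after dosing. Value expressed as ID50 in mg/kg.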

The species entered for data set [5] is Homo sapiens. The data set is described as follows: Tested for in vitro cell leukotriene C4 release inhibition by radioimmunoassay. It counts as functional, organism-based. The procedure, abridged: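 Basophils were incubated with compound and challenged. LTC4 release was measured by radioimmunoassay, with duplicate samples processed per the [3H] LTC4 RIA kit procedure. Histamine release was measured simultaneously on a second portion of the same cells. IC50 is from n = 5.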

Broadly, the IC50 is the concentration needed to halve the response being measured. Read a low IC50 as higher potency. As to `CNc1ccc(Nc2nccc(-c3ccncc3)n2)cc1.Cl.Cl`, the half-inhibitory concentration (IC50) entry in data set [1] is given as “Compound interfered with the histamine assay”.
Take `c1cc(Nc2nccc(-c3ccco3)n2)cc(-n2ccnc2)c1`: half-maximal inhibition in data set [2] (Homo sapiens) (IC50) was put at 800 nM. This counts as sub-micromolar.
`Cc1cc(-c2ccncc2)nc(Nc2cccc(N(C)C)c2)n1` came in with an IC50 in data set [2] (Homo sapiens) of more than 24000 nM.
Same read-out and setting: under `Cc1cc(-c2ccnc(Nc3ccccc3)n2)c(C)o1` stands 2000 nM; under `CCc1cccc(Nc2nccc(-c3ccncc3)n2)c1`, 10600 nM; under `Fc1cccc(Nc2nccc(-c3ccccn3)n2)c1`, 1000 nM.
`Cc1cccc(Nc2nccc(-c3cccnc3)n2)c1` returned an IC50 in data set [2] (Homo sapiens) of 1500 nM. This IC50 lies about 1.5-fold higher than the previous one.
Turning to `Cc1cccc(Nc2nccc(-c3ccccn3)n2)c1`, the half-inhibitory concentration (IC50) in data set [2] (Homo sapiens) worked out at 700 nM.
The same measure, in the same setting: the result for `COc1ccc(N(C)c2nccc(-c3cccnc3)n2)cc1` reads more than 24000 nM; that for `CN(C)c1ccc(Nc2nccc(-c3ccncc3)n2)cc1`, 3700 nM.
For orientation: LD50 means the dose at which mortality reaches 50%. A low value points to greater toxicity. As for `c1ccc(-c2ccnc(Nc3cccc(-n4ccnc4)c3)n2)nc1`, in data set [3], the 50% lethal dose (LD50) turned out to be 800 mg/kg. Also, the ED50 in data set [4] stood at 50 mg/kg. In addition, the values for the IC50 in data set [2] (Homo sapiens) and in data set [5] were 300 nM and 205 nM, respectively.
`FC(F)(F)c1cccc(Nc2nccc(-c3ccccn3)n2)c1` gave a 50% inhibitory concentration (IC50) in data set [2] of 400 nM.
In turn, `CC(=O)Nc1ccc(Nc2nccc(-c3ccccn3)n2)cc1` showed an IC50 in data set [2] (Homo sapiens) of 1500 nM.
Still for that read-out and setting: the result for `CCN(CC)CCOc1cccc(Nc2nccc(-c3cccnc3)n2)c1` reads 2900 nM.
